Active and inactive are the calls of the source. The calls are words filed in the database; no cut-off is given here.
Key:
U-937 = assay: Cytotoxicity against human U937 cells by MTT assay; type: functional, cell-based
Procedure, shortened: (§1)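 Cytotoxicity was read by MTT assay on human tumour lines: A549 lung, HT-29 colon, MCF-7 breast, SK-OV-3 ovary, and HL-60 and U937 leukaemia. Results are given as IC50 (μM), with values below 100 μM counted as active. A positive control was included.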

HT-29 = assay: Cytotoxicity against human HT-29 cells by MTT assay; type: functional, cell-based; procedure, shortened: as §1
A549 = assay: Cytotoxicity against human A549 cells by MTT assay; type: functional, cell-based; procedure, shortened: as §1
MCF7 = assay: Cytotoxicity against human MCF7 cells by MTT assay; type: functional, cell-based; procedure, shortened: as §1
SK-OV-3 = assay: Cytotoxicity against human SKOV3 cells by MTT assay; type: functional, cell-based; procedure, shortened: as §1
HL-60 [1] = assay: Cytotoxicity against human HL60 cells by MTT assay; type: functional, cell-based; procedure, shortened: as §1
HL-60 [2] = assay: Cell cycle distribution in human HL60 cells assessed as cell cycle accumulation at sub-G1 phase at 21.3 uM after 24 hrs by flow cytometry; type: functional
Procedure, shortened: (§2)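 HL-60 cells exposed for 6, 12 or 24 h, then washed twice in PBS and fixed in 70% ethanol (30 min, 4°C). After a PBS rinse they were stained in the dark with 50 μg/mL propidium iodide plus 50 μg/mL RNase A (30 min, 37°C). DNA content was read by flow cytometry, and the sub-G1 hypodiploid fraction was taken from the DNA histograms.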

HL-60 [3] = assay: Induction of apoptosis in human HL60 cells assessed as increase in number of apoptotic body with condensed and fragmented nuclei at 21.3 uM after 6 to 24 hrs by H33342 staining method; type: functional, cell-based
Procedure, shortened: (§3)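 HL-60 cells at 3×10^5 cells/mL were exposed for 6, 12 and 24 h, washed twice with PBS and stained with 1 mg/mL Hoechst 33342 (30 min, 37°C). Apoptotic bodies, seen as condensed and fragmented nuclei, were scored by fluorescence microscopy at ×400.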

HL-60 [4] = assay: Cell cycle distribution in human HL60 cells assessed as cell cycle accumulation at sub-G1 phase at 21.3 uM after 6 hrs by flow cytometry; type: functional; procedure, shortened: as §2
HL-60 [5] = assay: Cell cycle distribution in human HL60 cells assessed as cell cycle accumulation at sub-G1 phase at 21.3 uM after 12 hrs by flow cytometry; type: functional; procedure, shortened: as §2
HL-60 [6] = assay: Cell cycle distribution in human HL60 cells assessed as cell cycle accumulation at sub-G1 phase at 21.5 uM after 6 hrs by flow cytometry; type: functional; procedure, shortened: as §2
HL-60 [7] = assay: Induction of apoptosis in human HL60 cells assessed as increase in number of apoptotic body with condensed and fragmented nuclei at 21.5 uM after 6 to 24 hrs by H33342 staining method; type: functional, cell-based; procedure, shortened: as §3
HL-60 [8] = assay: Cell cycle distribution in human HL60 cells assessed as cell cycle accumulation at sub-G1 phase at 21.5 uM after 24 hrs by flow cytometry; type: functional; procedure, shortened: as §2
HL-60 [9] = assay: Cell cycle distribution in human HL60 cells assessed as cell cycle accumulation at sub-G1 phase at 21.5 uM after 12 hrs by flow cytometry; type: functional; procedure, shortened: as §2
HL-60 [10] = assay: Cell cycle distribution in human HL60 cells assessed as cell cycle accumulation at sub-G1 phase at 19.9 uM after 24 hrs by flow cytometry; type: functional; procedure, shortened: as §2
HL-60 [11] = assay: Induction of apoptosis in human HL60 cells assessed as increase in number of apoptotic body with condensed and fragmented nuclei at 19.9 uM after 6 to 24 hrs by H33342 staining method; type: functional, cell-based; procedure, shortened: as §3
HL-60 [12] = assay: Cell cycle distribution in human HL60 cells assessed as cell cycle accumulation at sub-G1 phase at 19.9 uM after 6 hrs by flow cytometry; type: functional; procedure, shortened: as §2
HL-60 [13] = assay: Cell cycle distribution in human HL60 cells assessed as cell cycle accumulation at sub-G1 phase at 19.9 uM after 12 hrs by flow cytometry; type: functional; procedure, shortened: as §2

| Structure (SMILES) | IC50 (U-937) [µM] | IC50 (HT-29) [µM] | IC50 (A549) [µM] | IC50 (MCF7) [µM] | IC50 (SK-OV-3) [µM] | IC50 (HL-60 [1]) [µM] | Activity (HL-60 [2]) [%] | Activity (HL-60 [3]) | Activity (HL-60 [4]) [%] | Activity (HL-60 [5]) [%] | Activity (HL-60 [6]) [%] | Activity (HL-60 [7]) | Activity (HL-60 [8]) [%] | Activity (HL-60 [9]) [%] | Activity (HL-60 [10]) [%] | Activity (HL-60 [11]) | Activity (HL-60 [12]) [%] | Activity (HL-60 [13]) [%] |
| --- | --- | --- | --- | --- | --- | --- | --- | --- | --- | --- | --- | --- | --- | --- | --- | --- | --- | --- |
| O=C1c2c(O)ccc(O)c2C(=O)c2c(NCCNCCO)ccc(NCCNCCO)c21 [MITOXANTRONE] | 6.2 | 8.7 | 8 | 7.1 | 9.8 | 6.3 |  |  |  |  |  |  |  |  |  |  |  |  |
| CC(CCC(C)C1CCC2C3CC4OC45CC(O)CCC5(C)C3CCC12C)C1CC1C (stereo unspecified) | 19.9 | 69.9 | 9.8 | 19.4 | 22.6 | 21.3 | 51.33 | Active | 11.8 | 24.92 |  |  |  |  |  |  |  |  |
| C[C@H](CC[C@@H](C)[C@H]1CC[C@H]2[C@@H]3CC=C4C[C@@H](O)CC[C@]4(C)[C@H]3CC[C@]12C)[C@@H]1C[C@H]1C [PETROSTEROL] | 18.7 | 46.5 | 11.5 | 16.4 | 19.8 | 21.5 |  |  |  |  | 12.61 | Active | 52.58 | 27.4 |  |  |  |  |
| C[C@H](CC[C@@H](C)[C@H]1CC[C@H]2[C@@H]3CC(=O)C4=CC(=O)CC[C@]4(C)[C@H]3CC[C@]12C)[C@@H]1C[C@H]1C | 22.1 | 48.2 | 8.4 | 17.8 | 16.2 | 19.9 |  |  |  |  |  |  |  |  | 48.83 | Active | 11.19 | 21.85 |

From ChEMBL document CHEMBL1153479, “C29 sterols with a cyclopropane ring at C-25 and 26 from the Vietnamese marine sponge Ianthella sp. and their anticancer properties” (Bioorg Med Chem Lett, 2009)
